Active and inactive are the calls of the source. No cut-off for these calls is given here.
Columns and labels:
[1] = Inhibition of PI3Kdelta in 50% rat blood assessed as reduction in anti-IgM stimulated CD86 expression pretreated for 1 hr followed by anti-IgM stimulation after 24 hrs by flow cytometric analysis
Outline: (§1)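 Rat 50% whole blood; B cells stimulated with anti-IgM/IL-4; readouts pAKT or CD86.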

[2] = target: Phosphatidylinositol 4,5-bisphosphate 3-kinase catalytic subunit alpha isoform (Homo sapiens, UniProt P42336); assay: Inhibition of recombinant PI3Kalpha (unknown origin) using phosphatidyl inositol/n-Octyl-glucoside as substrate measured after 30 mins by KinaseGlo assay
[3] = Tmax in Beagle dog at 0.3 mg/kg, po by RP-HPLC analysis; assay type: ADME, organism-based, Canis lupus familiaris; details: in vivo
[4] = target: 3',5'-cyclic-AMP phosphodiesterase 4D (Homo sapiens, UniProt Q08499); assay: Inhibition of recombinant human PDE4D
[5] = Terminal half life in cynomolgus monkey at 0.1 mg/kg, iv by RP-HPLC analysis; assay type: ADME, organism-based, Macaca fascicularis; details: in vivo, read-out: beta t1/2 (converted)
[6] = Volume of distribution at steady state in cynomolgus monkey at 0.1 mg/kg, iv by RP-HPLC analysis; assay type: ADME, organism-based, Macaca fascicularis; details: in vivo, read-out: Vdss
Rattus norvegicus [7] = assay: Toxicity in Lewis rat type-2 collagen-induced arthritis model at 3 to 10 mg/kg, po bid; assay type: organism-based; details: in vivo
Outline: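 Rat collagen-induced arthritis, dosed b.i.d. either prophylactically (before disease onset) or therapeutically (once paw swelling was evident). Tolerability was judged by overt signs of toxicity across the multi-dose study. Disease endpoints were anti-rat collagen antibodies, paw swelling, inflammatory cell infiltration, proteoglycan loss and joint erosion.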

[8] = Oral bioavailability in Sprague-Dawley rat at 3 mg/kg by RP-HPLC analysis; assay type: ADME, organism-based; details: in vivo
Mus musculus [9] = assay: Toxicity in C57BL/6J mouse ozone-induced lung inflammation model at 10 to 100 mg/kg, po; assay type: organism-based; details: in vivo
Outline: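 Mice with ozone-induced lung inflammation got repeated doses. Tolerability was judged by overt signs of toxicity during the multi-dose study. Efficacy endpoints were BAL neutrophil and macrophage counts and BAL serum albumin as a measure of plasma leakage.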

[10] = target: Phosphatidylinositol 4,5-bisphosphate 3-kinase catalytic subunit beta isoform (Homo sapiens, UniProt P42338); assay: Inhibition of recombinant PI3Kbeta (unknown origin) using phosphatidyl inositol/n-Octyl-glucoside as substrate measured after 60 mins by KinaseGlo assay
Mus musculus [11] = assay: Antiinflammatory activity in po dosed C57BL/6J mouse ozone-induced lung inflammation model assessed as reduction in macrophage numbers in bronchoalveolar lavage pretreated for 1 hr followed by ozone exposure for 4 hrs and subsequent redosing measured after 24 hrs by Diff-quick staining based assay; assay type: functional
Outline: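 Mouse ozone-induced lung inflammation. Inflammatory cells are counted in bronchoalveolar lavage (neutrophils, macrophages) across several doses. ED50 is derived from the dose–response.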

Cynomolgus monkey [12] = assay: Dose normalized AUC in cynomolgus monkey at 0.1 mg/kg, iv by RP-HPLC analysis; assay type: ADME, organism-based, Macaca fascicularis; details: in vivo
Cynomolgus monkey [13] = assay: Ex-vivo inhibition of PI3Kdelta in po dosed cynomolgus monkey assessed as reduction in anti-IgM-induced AKT phosphorylation at ser473 residue in whole blood pretreated up to 24 hrs followed by anti-IgM stimulation after 20 mins by flow cytometric analysis; assay type: functional, organism-based; details: Macaca fascicularis
Rattus norvegicus [14] = assay: In-vivo inhibition of PI3Kdelta in po dosed sheep RBC-sensitized OFA-rat assessed as reduction in antigen-specific antibody response to SRBC by measuring plaque formation treated for 4 days starting from day 1 of immunization by microscopic method; assay type: functional, organism-based
Cynomolgus monkey [15] = assay: Dose normalized AUC in cynomolgus monkey at 0.3 mg/kg, po by RP-HPLC analysis; assay type: ADME, organism-based, Macaca fascicularis; details: in vivo
Outline: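 Single-dose PK in naive animals, with the compound given as the crystalline free base. Plasma exposure was expressed as AUC normalised to dose.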

[16] = Inhibition of PI3Kdelta in 50% rat blood assessed as reduction in anti-IgM stimulated AKT phosphorylation at ser473 residue pretreated for 1.5 hr followed by anti-IgM stimulation after 10 mins by flow cytometric analysis; outline: as §1
[17] = Oral bioavailability in Sprague-Dawley rat at 30 mg/kg by RP-HPLC analysis; assay type: ADME, organism-based; details: in vivo
Rattus norvegicus [18] = assay: Antiarthritic activity in Lewis rat type-2 collagen-induced arthritis model assessed as reduction in proteoglycan loss at 3 to 10 mg/kg, po bid administered prior to disease onset for 19 days starting from 5 days post type-2 collagen-induction measured post last dose by giemsa/safranin O staining based histopathological analysis; assay type: functional, organism-based
Outline: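 Rat collagen-induced arthritis, prophylactic regimen: dosing starts before disease onset, b.i.d. Readouts are anti-rat collagen antibodies, paw swelling, and histology (inflammatory cell infiltration, proteoglycan loss, joint erosion).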

[19] = Volume of distribution at steady state in Beagle dog at 0.1 mg/kg, iv by RP-HPLC analysis; assay type: ADME, organism-based, Canis lupus familiaris; details: in vivo, read-out: Vdss
Rattus norvegicus [20] = assay: Dose normalized AUC in Sprague-Dawley rat at 3 mg/kg, po by RP-HPLC analysis; assay type: ADME, organism-based; details: in vivo
Canis familiaris = assay: Dose normalized AUC in Beagle dog at 0.3 mg/kg, po by RP-HPLC analysis; assay type: ADME, organism-based, Canis lupus familiaris; details: in vivo

Chain of Phosphatidylinositol 4,5-bisphosphate 3-kinase catalytic subunit alpha isoform (P42336 whole entry, canonical isoform): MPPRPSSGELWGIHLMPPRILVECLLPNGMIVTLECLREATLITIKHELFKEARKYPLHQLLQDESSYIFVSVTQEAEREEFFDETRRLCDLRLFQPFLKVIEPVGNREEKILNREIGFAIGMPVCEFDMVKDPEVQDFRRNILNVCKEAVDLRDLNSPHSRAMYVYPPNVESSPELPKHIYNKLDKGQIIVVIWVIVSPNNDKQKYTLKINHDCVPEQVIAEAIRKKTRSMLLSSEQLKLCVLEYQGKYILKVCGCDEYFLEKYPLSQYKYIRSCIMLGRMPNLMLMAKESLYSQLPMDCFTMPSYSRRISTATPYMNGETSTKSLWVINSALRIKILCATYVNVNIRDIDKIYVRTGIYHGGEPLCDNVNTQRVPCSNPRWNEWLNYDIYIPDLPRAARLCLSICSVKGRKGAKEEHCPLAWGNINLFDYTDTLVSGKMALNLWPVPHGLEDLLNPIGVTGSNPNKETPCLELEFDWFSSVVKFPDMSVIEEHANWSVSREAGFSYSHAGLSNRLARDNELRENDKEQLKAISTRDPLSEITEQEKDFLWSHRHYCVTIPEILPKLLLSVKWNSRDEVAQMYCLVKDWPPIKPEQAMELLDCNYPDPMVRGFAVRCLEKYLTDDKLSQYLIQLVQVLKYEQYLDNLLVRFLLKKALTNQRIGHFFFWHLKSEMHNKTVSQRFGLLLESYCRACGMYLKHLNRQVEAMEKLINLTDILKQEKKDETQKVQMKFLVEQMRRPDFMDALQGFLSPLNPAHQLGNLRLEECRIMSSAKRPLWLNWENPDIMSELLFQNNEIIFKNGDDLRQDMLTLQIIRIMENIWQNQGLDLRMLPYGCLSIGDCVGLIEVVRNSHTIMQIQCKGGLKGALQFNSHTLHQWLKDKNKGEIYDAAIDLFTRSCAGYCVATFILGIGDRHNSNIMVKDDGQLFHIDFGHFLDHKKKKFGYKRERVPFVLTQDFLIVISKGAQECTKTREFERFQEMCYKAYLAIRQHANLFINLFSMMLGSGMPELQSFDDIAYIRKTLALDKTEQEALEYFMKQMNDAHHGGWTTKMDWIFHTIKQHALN
Chain of Phosphatidylinositol 4,5-bisphosphate 3-kinase catalytic subunit beta isoform (P42338 whole entry, canonical isoform): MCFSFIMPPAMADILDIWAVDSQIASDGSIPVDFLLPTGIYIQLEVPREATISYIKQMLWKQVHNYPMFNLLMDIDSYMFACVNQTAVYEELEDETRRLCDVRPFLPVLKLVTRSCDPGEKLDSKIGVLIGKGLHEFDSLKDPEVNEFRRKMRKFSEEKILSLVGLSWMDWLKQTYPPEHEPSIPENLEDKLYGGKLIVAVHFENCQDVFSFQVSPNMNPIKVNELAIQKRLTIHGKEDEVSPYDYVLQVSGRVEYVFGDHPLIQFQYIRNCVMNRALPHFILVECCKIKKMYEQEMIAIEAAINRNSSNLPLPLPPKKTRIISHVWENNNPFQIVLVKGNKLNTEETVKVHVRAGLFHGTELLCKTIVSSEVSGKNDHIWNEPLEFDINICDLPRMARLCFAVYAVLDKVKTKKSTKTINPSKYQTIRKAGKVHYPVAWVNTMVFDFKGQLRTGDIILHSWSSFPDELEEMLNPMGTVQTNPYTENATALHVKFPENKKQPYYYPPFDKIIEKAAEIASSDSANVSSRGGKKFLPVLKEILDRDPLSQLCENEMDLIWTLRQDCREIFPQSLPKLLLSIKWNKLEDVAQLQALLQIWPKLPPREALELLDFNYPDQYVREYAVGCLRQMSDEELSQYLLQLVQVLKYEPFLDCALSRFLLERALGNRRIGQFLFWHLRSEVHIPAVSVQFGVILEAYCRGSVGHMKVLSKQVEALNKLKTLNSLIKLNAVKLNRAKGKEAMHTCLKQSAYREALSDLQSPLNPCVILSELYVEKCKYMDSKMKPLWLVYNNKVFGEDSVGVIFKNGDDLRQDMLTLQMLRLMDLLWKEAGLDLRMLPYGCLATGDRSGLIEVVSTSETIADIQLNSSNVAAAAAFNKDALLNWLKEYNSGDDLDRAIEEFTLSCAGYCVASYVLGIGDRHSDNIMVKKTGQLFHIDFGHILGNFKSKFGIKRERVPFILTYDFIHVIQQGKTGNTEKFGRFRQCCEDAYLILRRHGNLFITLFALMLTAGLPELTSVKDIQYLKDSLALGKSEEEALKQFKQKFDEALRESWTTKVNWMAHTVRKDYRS
Chain of 3',5'-cyclic-AMP phosphodiesterase 4D (Q08499 whole entry): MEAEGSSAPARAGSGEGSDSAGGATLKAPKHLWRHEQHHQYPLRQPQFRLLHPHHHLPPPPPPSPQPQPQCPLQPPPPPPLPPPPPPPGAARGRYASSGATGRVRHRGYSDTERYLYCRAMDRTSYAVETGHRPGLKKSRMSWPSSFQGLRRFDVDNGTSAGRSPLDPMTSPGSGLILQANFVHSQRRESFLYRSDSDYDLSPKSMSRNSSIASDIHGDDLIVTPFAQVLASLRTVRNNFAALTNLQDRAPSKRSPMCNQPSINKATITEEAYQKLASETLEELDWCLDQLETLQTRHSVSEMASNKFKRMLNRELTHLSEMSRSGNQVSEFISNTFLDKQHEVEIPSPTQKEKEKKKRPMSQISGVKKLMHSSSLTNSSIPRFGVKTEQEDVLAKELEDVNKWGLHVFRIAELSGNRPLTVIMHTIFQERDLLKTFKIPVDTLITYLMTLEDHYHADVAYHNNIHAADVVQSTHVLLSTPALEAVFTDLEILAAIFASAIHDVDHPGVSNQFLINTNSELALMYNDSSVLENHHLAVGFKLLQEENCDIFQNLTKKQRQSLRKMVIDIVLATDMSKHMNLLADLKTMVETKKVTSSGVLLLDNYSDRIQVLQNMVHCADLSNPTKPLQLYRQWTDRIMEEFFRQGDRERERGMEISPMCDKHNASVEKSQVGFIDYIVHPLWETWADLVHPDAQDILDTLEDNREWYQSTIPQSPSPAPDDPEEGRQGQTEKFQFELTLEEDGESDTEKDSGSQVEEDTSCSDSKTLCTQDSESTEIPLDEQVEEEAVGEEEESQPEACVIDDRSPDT

For CCC(=O)N1CC[C@H](Nc2ncnc3c2CN(c2cnc(OC)c(C(F)(F)F)c2)CC3)C1 [LENIOLISIB], the IC50 [1] was 99 nM, the IC50 [2] was 244 nM and the Tmax [3] was 42 min. The IC50 [4] was 4700 nM, the half-life [5] was 42 min and the Vd [6] was 0.6 L/kg. The Activity (Rattus norvegicus [7]) was “Non-Toxic”, the bioavailability [8] was 86% and the Activity (Mus musculus [9]) was “Non-Toxic”. The IC50 [10] was 424 nM, the Activity (Mus musculus [11]) was “Dose-dependent effect” and the ED50 (Mus musculus [11]) was 40 mg/kg. For the same compound, the AUC/dose (Cynomolgus monkey [12]) was 2250 nM·h, the IC50 (Cynomolgus monkey [13]) was 84 to 140 nM and the inhibition (Rattus norvegicus [14]) was “Dose-dependent effect”. The AUC/dose (Cynomolgus monkey [15]) was 297 nM·h, the IC50 [16] was 150 nM and the bioavailability [17] was over 100%. The Activity (Rattus norvegicus [18]) was “Active”, the Vd [19] was 0.3 L/kg and the AUC/dose (Rattus norvegicus [20]) was 1165 nM·h. The AUC/dose (Canis familiaris) was 11690 nM·h.
